Experimental data from article PMC11995438 (Bioorganic & medicinal chemistry, 2023).
Values after ≈ are worked out from the molar mass of the structure shown. “Also recorded” adds a separate entry of the source. *1 amine or outer side, *2 acyl side, *3 side chain or, on linkers, in order; H or OH if unused. Where a SMILES comes first, the peptide text is derived from it. [ ]: non-standard residue; d: D form. X1 = CN([C@H](C(=O)[*:2])[C@@H](O)C(N)=O)[*:1]; Pro(4S-Me) = C[C@@H]1CN[C@H](C(=O)O)C1; N(OH)Ala = C[C@H](NO)C(=O)O; Lac = C[C@H](O)C(=O)O; Dha = C=C(N)C(=O)O

Assays:
[1] = Plasma protein binding by equilibrium dialysis, mouse plasma; type: in vitro ADME; details: for Plasma Protein Binding Mouse (%free): 2 μM, equilibrium dialysis 6 h, 37 °C
[2] = Plasma protein binding by equilibrium dialysis, human plasma; type: in vitro ADME; details: for Plasma Protein Binding Human (%free): 2 μM, equilibrium dialysis 6 h, 37 °C
CYP3A4 [3] = target: T1, CYP3A4 (Homo sapiens, UniProt P08684); assay: in vitro; details: microsomes
CYP2D6 = CYP2D6 (Homo sapiens, UniProt P10635); assay: P450 inhibition in human hepatic microsomes, CYP2D6; type: in vitro ADME; details: for Human P450 Inhibition 2D6 %Inh.: at 10 μM
CYP2C9 = CYP2C9 (Homo sapiens, UniProt P11712); assay: P450 inhibition in human hepatic microsomes, CYP2C9; type: in vitro ADME; details: for Human P450 Inhibition 2C9 %Inh.: at 10 μM
CYP1A2 = target: T2, CYP1A2 (Homo sapiens, UniProt P05177); assay: P450 inhibition in human hepatic microsomes, CYP1A2; type: in vitro ADME; details: for Human P450 Inhibition 1A2 %Inh.: at 10 μM
T2 sequence (P05177 1-516): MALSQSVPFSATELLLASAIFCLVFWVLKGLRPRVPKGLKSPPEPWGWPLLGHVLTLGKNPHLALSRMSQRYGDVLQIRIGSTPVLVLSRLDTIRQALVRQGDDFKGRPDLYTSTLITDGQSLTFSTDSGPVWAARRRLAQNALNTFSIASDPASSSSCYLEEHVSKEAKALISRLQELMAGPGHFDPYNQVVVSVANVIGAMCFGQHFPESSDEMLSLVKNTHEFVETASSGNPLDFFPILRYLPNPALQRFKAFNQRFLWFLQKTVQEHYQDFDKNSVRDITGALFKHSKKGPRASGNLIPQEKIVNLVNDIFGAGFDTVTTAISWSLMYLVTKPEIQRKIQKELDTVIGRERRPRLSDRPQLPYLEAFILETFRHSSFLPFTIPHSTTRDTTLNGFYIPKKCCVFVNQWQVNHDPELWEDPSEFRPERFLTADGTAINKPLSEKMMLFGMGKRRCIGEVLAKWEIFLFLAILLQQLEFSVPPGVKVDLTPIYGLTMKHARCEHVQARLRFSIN

[4] = target: human efflux transporter MDR1/P-gp (MDCK cells) (Homo sapiens, UniProt P08183); assay: MDCK-MDR1 permeability assay; details: for Permeability-MDCK-PgP Substrate?: P-gp substrate classification
[5] = target: T3, gatorbulin site of tubulin (Bos taurus, UniProt P81947+Q6B856); assay: Binding constants by MTC displacement; design: species or system calf; details: 10 μM tubulin plus 10 μM MTC, compound up to 100 μM
[6] = system: SK-OV-3-MDR1-M6/6 cell line; details: cited from earlier work
CYP3A4 [7] = target: T1, CYP3A4; assay: P450 inhibition in human hepatic microsomes, CYP3A4; details: at 10 μM
[8] = system: HeLa cervical cancer cells; assay: MTT viability assay, HeLa; type: cell-based; details: read-out: IC50 HeLa, 48 h
Summary of the method: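 HeLa cells grown in DMEM with 10 % FBS at 37 °C, 5 % CO₂. Seeded at 5000 cells/well, attached overnight, then exposed to a concentration series of test compound or 0.5 % DMSO. MTT read-out 48 h after treatment. IC50 by non-linear regression; mean ± SD, n = 3.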

[9] = system: SK-OV-3 ovarian cancer cells; assay: MTT viability assay, SK-OV-3; type: cell-based; details: for IC50: read-out: IC50 SK-OV-3, 48 h
[10] = Kinetic solubility in pH 7.4 phosphate buffered saline; type: physicochemical; details: 1% DMSO, 24 hours, top concentration 100 μM
PAMPA permeability = type: in vitro ADME; details: for Permeability-PAMPA Tested: 5 μM, pH 7.4, 5 hours; for Permeability-PAMPA Predicted level: predicted from PAMPA
β-tubulin = assay: Immunoblot analysis of β-tubulin levels in SK-OV-3 cells; type: cell-based; details: 16 h
Summary of the method: (§1)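 SK-OV-3 cells seeded at 2 × 10⁵/well and attached 24 h. Medium replaced, then ±1 h preincubation with 10 µM MG-132 before test compound or 0.5 % DMSO for 16 h. Whole-cell lysates normalised by BCA, run on 4–12 % SDS-PAGE, blotted to PVDF and detected by chemiluminescence. Densitometry of a representative blot, normalised to GAPDH and to DMSO without MG-132.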

α-tubulin = assay: Immunoblot analysis of α-tubulin levels in SK-OV-3 cells; type: cell-based; details: 16 h
Summary of the method: as §1

[11] = target: T3, gatorbulin site of tubulin; details: cited from earlier work
human MDR1/P-gp = human MDR1/P-gp (Homo sapiens, UniProt P08183); assay: MDCK-MDR1 permeability assay; details: dog, MDCK-MDR1, pH 7.4
[12] = Hepatic microsomal stability, human; type: in vitro ADME; details: liver microsomes, pH 7.4
[13] = Hepatic microsomal stability, mouse; type: in vitro ADME; details: liver microsomes, pH 7.4
[14] = human, liver microsomes, probe bufuralol, hydroxylation to 4'-hydroxybufuralol
[15] = human, liver microsomes, probe tolbutamide, hydroxylation to hydroxytolbutamide

## NC(=O)N1c2ccccc2C=Cc2ccccc21 [Car, carbamazepine, reference compound]
[1]; mouse, plasma
  fraction unbound at 6 h, 2 µM: 0.36
[2]; human, plasma
  fraction unbound at 6 h, 2 µM: 0.25

## Cc1nc2c([nH]1)c(=O)n(C)c(=O)n2Cc1ccco1 [Fur, furafylline]
CYP3A4 [3]
  inhibition at 40 µM: < 10%
CYP2D6; [14]
  inhibition at 40 µM: < 10%
CYP2C9; [15]
  inhibition at 40 µM: < 10%
CYP1A2; human, microsomes
  inhibition at 40 µM: 82%

## C=C1NC(=O)[C@H](C)N(O)C(=O)[C@H]([C@@H](O)C(N)=O)N(C)C(=O)[C@H](C)OC(=O)[C@@H]2C[C@H](C)CN2C1=O [GB1, Gatorbulin-1] (cyclo([Dha][Pro(4S-Me)][Lac][X1][N(OH)Ala]))
[4]; 2 μM, 90 minutes
  Permeability-MDCK-PgP Mean Papp A to B: 1.8 10^−6 cm/s
  Permeability-MDCK-PgP Mean Papp B to A: 1.6 10^−6 cm/s
[4]
  Permeability-MDCK-PgP Substrate?: not a P-gp substrate or is a poor P-gp substrate; also recorded: poor or non-
[5]; listed as GB1 (1a)
  Kb (binding affinity, MTC): 2.2 ± 0.7 × 10^6 M^−1
[6]
  effectiveness in P-gp overexpressing cells versus parental line: less effective
CYP3A4 [7]
  Human P450 Inhibition 3A4 %Inh.: < 10 %Inh.
[1]
  Plasma Protein Binding Mouse (%free): 80 %free
[8]
  IC50: 590 nM
[2]
  Plasma Protein Binding Human (%free): 76 %free
CYP2D6
  Human P450 Inhibition 2D6 %Inh.: 11 %Inh.
[9]; SK-OV-3 and HeLa cells, 48 h
  concentration at which active: submicromolar
[9]
  IC50: 216 nM
[10]
  Solubility Kinetic: > 100 µM
PAMPA permeability
  Permeability-PAMPA Tested: 4.5 10^−6 cm/s
  Permeability-PAMPA Predicted level: high
CYP2C9
  Human P450 Inhibition 2C9 %Inh.: < 10 %Inh.
β-tubulin; 3.2 μM
  depletion of β-tubulin: 80%
β-tubulin
  preference for β-tubulin over α-tubulin depletion: ~ 3 fold
CYP1A2
  Human P450 Inhibition 1A2 %Inh.: 13 %Inh.
α-tubulin; 10 μM
  reduction of α-tubulin levels: 80%
α-tubulin; without MG132
  effect on α- and β-tubulin levels: induced a reduction of both α- and β-tubulin levels
[11]
  binding affinity reported previously: 1.01e+06 M⁻¹

## CC(=O)N1CCN(c2ccc(OCC3COC(Cn4ccnc4)(c4ccc(Cl)cc4Cl)O3)cc2)CC1 (centres unmarked) [Ket, ketoconazole]
CYP2C9; [15]
  inhibition at 1 µM: 39%
CYP1A2; human, liver microsomes
  inhibition at 1 µM: 13%

## CC(C)(C)NCC(O)COc1cccc2c1CC(O)C(O)C2 (centres unmarked) [Nad, nadolol]
Human MDR1/P-gp
  Papp A→B at 90 min, 2 µM: 1.9 ×10⁻⁶ cm/s
  Papp B→A at 90 min, 2 µM: 1.5 ×10⁻⁶ cm/s
  efflux ratio at 90 min, 2 µM: 0.8
[4]
  Permeability-MDCK-PgP Substrate?: poor or non-

## CC(=O)O[C@H]1C(=O)[C@@]2(C)[C@H]([C@H](OC(=O)c3ccccc3)[C@]3(O)C[C@H](OC(=O)[C@H](O)[C@@H](NC(=O)c4ccccc4)c4ccccc4)C(C)=C1C3(C)C)[C@]1(OC(C)=O)CO[C@@H]1C[C@@H]2O [Pac, paclitaxel, reference compound]
[10]
  Solubility Kinetic: 1.3 µM (≈ 1.11 µg/mL)

## CC(C)NCC(O)COc1cccc2ccccc12 (centres unmarked) [Pro, propranolol, reference compound]
PAMPA permeability; PAMPA, pH 7.4
  Papp at 5 h, 5 µM: 5.7 ×10⁻⁶ cm/s
PAMPA permeability
  Permeability-PAMPA Predicted level: high

## C=C[C@H]1C[N@@]2CC[C@H]1C[C@@H]2[C@@H](O)c1ccnc2ccc(OC)cc12 [Qui, quinidine]
Human MDR1/P-gp
  Papp A→B at 90 min, 2 µM: 1.6 ×10⁻⁶ cm/s
  Papp B→A at 90 min, 2 µM: 11.1 ×10⁻⁶ cm/s
CYP2C9; [15]
  inhibition at 10 µM: < 10%
CYP1A2; human, liver microsomes
  inhibition at 10 µM: < 10%

## CNC(=C[N+](=O)[O-])NCCSCc1ccc(CN(C)C)o1 [Ran, ranitidine, reference compound]
PAMPA permeability
  Permeability-PAMPA Predicted level: low

## Nc1ccc(S(=O)(=O)Nc2ccnn2-c2ccccc2)cc1 [Sul, sulfaphenazole, reference compound]
CYP2D6; [14]
  inhibition at 10 µM: < 10%
CYP1A2; human, liver microsomes
  inhibition at 10 µM: < 10%

## CCN(CC)CCNC(=O)c1c(C)[nH]c(/C=C2\C(=O)Nc3ccc(F)cc32)c1C [Sun, sunitinib]
[12]
  half-life at 1 µM: 34.5 min
[13]
  half-life at 1 µM: 13.5 min

## COc1cc([C@@H]2c3cc4c(cc3[C@H](O)[C@H]3COC(=O)[C@H]23)OCO4)cc(OC)c1OC [podophyllotoxin, reference compound]
[5]
  Kb (binding affinity, MTC): 1.5e+07 M⁻¹

## gatorbulin-2 [GB2]
[5]
  MTC displacement: no MTC displacement
CYP3A4 [7]
  Human P450 Inhibition 3A4 %Inh.: < 10 %Inh.
[1]
  Plasma Protein Binding Mouse (%free): 88 %free
[8]
  IC50: > 100000 nM
[2]
  Plasma Protein Binding Human (%free): 60 %free
CYP2D6
  Human P450 Inhibition 2D6 %Inh.: < 10 %Inh.
[9]
  IC50: > 100000 nM
[10]
  Solubility Kinetic: > 100 µM
PAMPA permeability
  Permeability-PAMPA Tested: 8.2 10^−6 cm/s
  Permeability-PAMPA Predicted level: high
CYP2C9
  Human P450 Inhibition 2C9 %Inh.: 18 %Inh.
CYP1A2
  Human P450 Inhibition 1A2 %Inh.: < 10 %Inh.
